Measurements: ChEMBL document CHEMBL1124999, “3-Phenyl analogues of 2-[[[2-(2,6-dimethoxyphenoxy)ethyl]amino]-methyl]-1,4-benzodioxan (WB 4101) as highly selective alpha 1-adrenoceptor antagonists” (J Med Chem, 1990)

Columns and labels:
[1] = target: T1, Adrenergic receptor alpha-1 (Rattus norvegicus, UniProt P15823+P23944+P43140); assay: pA2 value was measured in Alpha-1 adrenergic receptor against norepinephrine in rat vas deferens.
T1 sequence (P15823 whole entry): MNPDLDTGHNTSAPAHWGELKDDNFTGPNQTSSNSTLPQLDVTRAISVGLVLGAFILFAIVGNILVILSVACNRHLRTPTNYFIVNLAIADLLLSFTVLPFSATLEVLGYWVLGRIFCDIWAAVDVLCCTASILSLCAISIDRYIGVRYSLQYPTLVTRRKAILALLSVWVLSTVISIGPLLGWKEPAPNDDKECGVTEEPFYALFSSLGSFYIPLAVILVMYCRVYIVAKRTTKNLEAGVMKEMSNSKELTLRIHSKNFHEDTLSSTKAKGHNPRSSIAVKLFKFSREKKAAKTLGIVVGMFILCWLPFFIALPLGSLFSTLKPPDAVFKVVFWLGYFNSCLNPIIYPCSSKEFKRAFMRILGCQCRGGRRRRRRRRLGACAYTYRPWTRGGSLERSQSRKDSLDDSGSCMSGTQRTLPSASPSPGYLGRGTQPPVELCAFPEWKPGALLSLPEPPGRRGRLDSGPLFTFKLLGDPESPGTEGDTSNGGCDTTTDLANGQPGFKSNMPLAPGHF
T1 sequence (P23944 whole entry): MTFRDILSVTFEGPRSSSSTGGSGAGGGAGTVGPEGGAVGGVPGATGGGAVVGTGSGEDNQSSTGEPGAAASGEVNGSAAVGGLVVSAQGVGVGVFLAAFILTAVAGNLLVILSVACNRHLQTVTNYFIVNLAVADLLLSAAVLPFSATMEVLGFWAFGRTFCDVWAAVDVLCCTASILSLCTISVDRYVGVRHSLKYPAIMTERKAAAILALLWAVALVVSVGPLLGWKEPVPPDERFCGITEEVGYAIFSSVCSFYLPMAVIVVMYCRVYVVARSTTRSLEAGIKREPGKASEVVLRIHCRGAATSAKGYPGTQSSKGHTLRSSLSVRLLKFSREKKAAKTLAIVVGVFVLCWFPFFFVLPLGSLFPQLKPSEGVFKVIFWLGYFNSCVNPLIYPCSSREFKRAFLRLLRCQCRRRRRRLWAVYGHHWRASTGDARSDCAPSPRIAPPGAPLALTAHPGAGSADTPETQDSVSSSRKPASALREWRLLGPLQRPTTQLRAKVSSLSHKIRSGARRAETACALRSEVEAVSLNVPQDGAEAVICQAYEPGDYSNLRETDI
T1 sequence (P43140 whole entry): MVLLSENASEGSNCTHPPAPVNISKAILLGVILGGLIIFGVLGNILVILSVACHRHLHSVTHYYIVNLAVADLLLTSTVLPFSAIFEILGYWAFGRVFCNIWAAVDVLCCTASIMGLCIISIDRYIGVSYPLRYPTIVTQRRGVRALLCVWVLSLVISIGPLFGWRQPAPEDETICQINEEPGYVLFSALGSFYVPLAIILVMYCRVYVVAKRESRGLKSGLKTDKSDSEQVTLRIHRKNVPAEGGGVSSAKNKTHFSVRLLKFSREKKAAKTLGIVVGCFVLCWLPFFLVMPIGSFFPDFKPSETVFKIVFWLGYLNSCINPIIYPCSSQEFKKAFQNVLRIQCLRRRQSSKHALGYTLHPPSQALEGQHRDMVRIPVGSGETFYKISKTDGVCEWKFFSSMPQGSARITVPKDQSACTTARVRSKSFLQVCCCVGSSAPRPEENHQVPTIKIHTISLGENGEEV
Method in brief: (§1)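 Schild analysis with slope constrained to -1.0. Log(DR−1) was measured at three antagonist concentrations for α1 (norepinephrine) and four for α2 (clonidine), each tested at least five times. DR is the agonist ED50 with antagonist divided by that without. Curve parallelism was checked by linear regression (p < 0.05). Values are ± standard error of estimate.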

[2] = target: T2, Adrenergic receptor alpha-2 (Rattus norvegicus, UniProt P22086+P19328+P22909); assay: pA2 value was measured in Alpha-2 adrenergic receptor against clonidine in rat vas deferens.; method in brief: as §1
T2 sequence (P22086 whole entry): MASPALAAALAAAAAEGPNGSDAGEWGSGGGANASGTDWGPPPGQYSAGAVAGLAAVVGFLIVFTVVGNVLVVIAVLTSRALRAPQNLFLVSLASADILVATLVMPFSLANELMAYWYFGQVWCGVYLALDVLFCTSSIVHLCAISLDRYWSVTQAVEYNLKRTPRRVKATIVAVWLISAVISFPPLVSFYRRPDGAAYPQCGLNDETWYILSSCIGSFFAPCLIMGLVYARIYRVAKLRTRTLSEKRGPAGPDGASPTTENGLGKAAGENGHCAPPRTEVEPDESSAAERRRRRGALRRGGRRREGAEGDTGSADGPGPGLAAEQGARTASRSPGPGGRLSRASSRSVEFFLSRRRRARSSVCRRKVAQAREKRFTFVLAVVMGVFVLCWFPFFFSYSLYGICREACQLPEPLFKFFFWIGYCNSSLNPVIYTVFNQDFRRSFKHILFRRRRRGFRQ
T2 sequence (P19328 whole entry): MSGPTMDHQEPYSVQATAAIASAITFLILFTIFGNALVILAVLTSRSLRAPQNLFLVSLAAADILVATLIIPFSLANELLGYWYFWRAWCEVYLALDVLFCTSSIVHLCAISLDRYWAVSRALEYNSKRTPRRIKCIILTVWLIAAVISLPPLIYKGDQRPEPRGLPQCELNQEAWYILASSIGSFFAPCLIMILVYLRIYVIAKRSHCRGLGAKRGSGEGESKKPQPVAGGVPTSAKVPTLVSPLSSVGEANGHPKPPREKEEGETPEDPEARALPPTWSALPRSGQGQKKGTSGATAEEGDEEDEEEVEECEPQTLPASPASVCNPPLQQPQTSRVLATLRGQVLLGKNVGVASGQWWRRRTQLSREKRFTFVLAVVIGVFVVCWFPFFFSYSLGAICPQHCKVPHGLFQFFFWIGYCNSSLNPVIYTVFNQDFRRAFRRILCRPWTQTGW
T2 sequence (P22909 whole entry): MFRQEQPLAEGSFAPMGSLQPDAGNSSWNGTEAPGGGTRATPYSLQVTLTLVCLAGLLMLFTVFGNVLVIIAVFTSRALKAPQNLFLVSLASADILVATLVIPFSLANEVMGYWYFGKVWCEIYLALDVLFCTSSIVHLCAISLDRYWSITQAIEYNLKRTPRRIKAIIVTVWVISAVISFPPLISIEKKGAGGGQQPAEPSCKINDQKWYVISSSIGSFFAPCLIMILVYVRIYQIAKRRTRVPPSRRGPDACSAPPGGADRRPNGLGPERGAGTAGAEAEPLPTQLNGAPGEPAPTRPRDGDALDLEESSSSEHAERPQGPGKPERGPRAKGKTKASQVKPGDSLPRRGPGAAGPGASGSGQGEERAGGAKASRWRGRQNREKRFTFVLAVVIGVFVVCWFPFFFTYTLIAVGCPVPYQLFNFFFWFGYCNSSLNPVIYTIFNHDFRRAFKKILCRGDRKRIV

[3] = Selectivity ratio (alpha1/alpha2) of the compound
Method in brief: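 α1/α2 selectivity is the antilog of the difference between pA2 at α1- and α2-adrenoreceptors. Each pA2 comes from Schild plots against norepinephrine (α1) or clonidine (α2).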

[4] = target: T2, Adrenergic receptor alpha-2; assay: pA2 value was measured in aAlpha-2 adrenergic receptor against clonidine in rat vas deferens.; method in brief: as §1
[5] = target: T1, Adrenergic receptor alpha-1; assay: pIC50 value was measured in Alpha-1 adrenergic receptor against norepinephrine in rat vas deferens.

pA2 [1]	pA2 [2]	Selectivity ratio [3]	pA2 [4]	pIC50 [5]	Structure (SMILES)
8.27	4.85	2630	–	–	COc1cccc(OC)c1OCCNC[C@H]1C(=O)c2ccccc2O[C@@H]1c1ccccc1
9.3	–	–	6.4	–	COc1cccc(OC)c1OCCNC[C@H]1Oc2ccccc2OC1c1ccccc1 (stereo partly specified)
8.59	4.22	23400	–	–	COc1cccc(OC)c1OCCNC[C@H]1Oc2ccccc2O[C@@H]1c1ccccc1
–	4.49	6	–	5.29	COc1cccc(OC)c1OCCNC[C@H]1Oc2ccccc2O[C@H]1c1ccccc1
